Experiment [1] can be described thus: inhibitors of TNFa-induced NFkB p65 translocation, primary screen, imaging, HUVEC, MLSMR starter and 10KST1 sets (AID 438;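 active means inhibition above 20% together with a positive visual image hit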;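 further: compound added about 3h40 before a 20 min TNFalpha stimulation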;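 on inhibition: signal is the nuclear over cytoplasmic p65 intensity ratio per well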). To be noted: HUVEC TNFa-induced p65 nuclear translocation; cell count: measured here: nuclei count (cytotoxicity indicator), at 2.08 µM; inhibition: at 2 µM, stronger effect = higher value, 0% TNFa-plus-vehicle, 100% no-TNFa wells.
Experiment [2] can be described thus: endothelial E-selectin expression blockers – imaging, HUVEC, immunofluorescence, MLSMR starter and 10KST1 sets, primary screen (AID 487;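 active means visually confirmed hit in the image check and inhibition above 20%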;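 on inhibition: signal is fraction of cell area covered by stained E-selectin grains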;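 on nuclei count: 100% = median nuclei count of all wells on the same plate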). As to conditions: HUVEC TNFalpha-induced E-selectin immunofluorescence imaging, at 2 µM; inhibition: stronger effect = higher value; nuclei count: measured here: cell number, toxicity.
Experiment [3] can be described thus: Primary imaging screen for DUSP6 inhibitors that restore phospho-Erk in transfected HeLa cells, chemical complementation (AID 609;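 active means compounds giving at least 50% inhibition in the cell-based MKP-3 phosphatase rescue imaging test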;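 on inhibition: phospho-Erk level distribution per well compared with pooled transfected vehicle control wells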). As to conditions: HeLa MKP-3 transfected, phospho-Erk imaging KS statistic, at 10 µM, cells stimulated with TPA for 15 min.
Experiment [4] concerns the target Dual specificity protein phosphatase 6 (Homo sapiens) (UniProt Q16828). The description is as above. To be noted: HeLa MKP-3 transfected, phospho-Erk imaging KS statistic; at 10 µM; stronger effect = higher value; cells stimulated with TPA for 15 min.
The target in experiment [5] is Voltage-gated potassium channel subunit beta-2 (Rattus norvegicus) (UniProt P62483). Briefly: inhibitors of rat Kvbeta2 reductase activity – biochemical, NADPH fluorescence, primary screen (AID 622).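 Further: slope of raw intensity against log time taken from 70 to 1610 s.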 As to conditions: recombinant KvBeta, 4-cyanobenzaldehyde reduction, at 10 µM, stronger effect = higher value.
The target is the same in experiment [6]. Briefly: enhancers of rat Kvbeta2 NADPH turnover – biochemical, NADPH fluorescence, primary screen (AID 623;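 active means NADPH fluorescence slope more negative than the mean of all samples by about 3 SD, 99.7% confidence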;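 further: fluorescence intensity change per second fitted from 20 to 320 s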). To be noted: Recombinant KvBeta, NADPH fluorescence decrease slope, 10 min; at 10 µM; stronger effect = lower value.
Experiment [7] deals with Alpha-2C adrenergic receptor (Homo sapiens) (UniProt P18825). Briefly: compounds altering alpha2C-coupled GIRK flux – cell-based, HEK293 alpha2C/GIRK1/2, thallium flux, primary screen (AID 624;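 active means fluorescence slope after compound addition differing from the mean of all screened samples at 99.7% confidence, in either direction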;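 further: slope of fluorescence ratio to pre-addition baseline per second over 15 to 24 s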). As to conditions: thallium flux BTC fluorescence, at 10 µM, actives lie on both sides.
Experiment [8] is described as follows: inhibitors of larval lipid processing in zebrafish, primary screen, whole organism, PED6 fluorescence, gall bladder and intestine (AID 686;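 active means a full or partial loss of lipid-probe fluorescence in the fish gall bladder, intestine or both, judged by eye; inactive means no fluorescence loss, or compound toxic to the fish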;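 further: larvae 5 to 7 days old with five fish per well; signal comes from phospholipase A2 cleavage of quenched PED6 carried via bile; overnight exposure to compound and PED6 before scoring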). As to conditions: Zebrafish larvae PED6 lipid processing, fluorescence scoring; screened at 20 µM (by protocol). The gist of the method:
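System: live zebrafish larvae aged 5-7 days, whole organism; measure: graded gall bladder and intestinal fluorescence inhibition per well; incubation: overnight exposure; reagent: ingested quenched lipid PED6 at 100 nM; signal: By-eye fluorescence microscopy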

A short description of experiment [9]: loss of swimming-algae plug formation – whole organism, Chlamydomonas reinhardtii, WT vs cilia-less mutant, absorbance, 96-well, primary screen (AID 463189;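 active means inhibition at or above 50% relative to wild type and mutant plate controls; inactive means inhibition below 50%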;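 further: 0% = wild type cc124 cells in DMSO and 100% = ciliumless bld1 mutant cells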). As to conditions: Chlamydomonas reinhardtii gravitaxis, OD600 absorbance, 2 days; at 10 µM; stronger effect = higher value.
Setting [10] is: measured here: cell density z-score.
The mark [11] stands for this setting: measured here: nuclear c-Myc green intensity z-score.
Where [12] appears, read: measured here: nuclear pErk red intensity z-score, stronger effect = higher value.

Activity calls are given as the source filed them.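 How the source made its calls, unless noted: active means fluorescence slope higher than the sample average by over 3 SD (cut at about -0.22 in these data, passing the limit was not always enough); inactive means the rest.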

Chain of Dual specificity protein phosphatase 6 (Homo sapiens) (Q16828 whole entry, looked up): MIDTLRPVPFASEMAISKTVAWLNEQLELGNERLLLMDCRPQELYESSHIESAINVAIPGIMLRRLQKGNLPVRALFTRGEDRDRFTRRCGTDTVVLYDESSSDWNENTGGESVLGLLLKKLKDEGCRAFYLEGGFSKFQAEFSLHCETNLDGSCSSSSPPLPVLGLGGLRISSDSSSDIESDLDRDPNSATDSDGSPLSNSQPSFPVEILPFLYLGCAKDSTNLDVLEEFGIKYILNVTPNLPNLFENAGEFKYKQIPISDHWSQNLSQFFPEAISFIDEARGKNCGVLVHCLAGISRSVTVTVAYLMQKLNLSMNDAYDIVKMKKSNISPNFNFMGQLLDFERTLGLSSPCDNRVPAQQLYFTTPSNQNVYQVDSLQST
Chain of Alpha-2C adrenergic receptor (Homo sapiens) (P18825 whole entry, looked up): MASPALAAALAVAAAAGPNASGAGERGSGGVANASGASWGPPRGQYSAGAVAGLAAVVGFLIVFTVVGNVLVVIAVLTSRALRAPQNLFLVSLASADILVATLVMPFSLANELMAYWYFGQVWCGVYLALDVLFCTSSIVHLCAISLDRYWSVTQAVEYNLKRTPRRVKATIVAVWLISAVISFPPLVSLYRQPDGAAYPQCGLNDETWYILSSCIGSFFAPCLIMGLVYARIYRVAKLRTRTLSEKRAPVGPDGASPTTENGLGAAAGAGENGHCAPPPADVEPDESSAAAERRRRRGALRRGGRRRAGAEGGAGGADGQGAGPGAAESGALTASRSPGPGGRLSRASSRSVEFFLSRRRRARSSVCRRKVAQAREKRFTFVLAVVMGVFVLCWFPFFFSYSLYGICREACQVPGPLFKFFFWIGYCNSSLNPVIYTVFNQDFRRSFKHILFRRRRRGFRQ
Chain of Voltage-gated potassium channel subunit beta-2 (Rattus norvegicus) (P62483 whole entry, looked up): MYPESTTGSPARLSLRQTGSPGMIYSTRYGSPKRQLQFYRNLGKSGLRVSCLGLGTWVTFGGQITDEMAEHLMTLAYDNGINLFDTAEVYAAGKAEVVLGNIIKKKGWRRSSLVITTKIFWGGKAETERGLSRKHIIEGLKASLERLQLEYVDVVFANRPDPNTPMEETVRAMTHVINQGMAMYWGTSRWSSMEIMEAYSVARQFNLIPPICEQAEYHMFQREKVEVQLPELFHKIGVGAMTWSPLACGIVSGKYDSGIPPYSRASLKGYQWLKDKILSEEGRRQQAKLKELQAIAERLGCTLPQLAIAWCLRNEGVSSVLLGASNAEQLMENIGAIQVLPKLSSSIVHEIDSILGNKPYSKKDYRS

With `COc1ccc(Nc2oc(-c3cccs3)nc2C#N)cc1`, the cell count in [1] amounted to 383. Further, the inhibition in experiment [1] was 2.9% (inactive); in [2], -134% (inactive); in [4] it was 15% (inactive); in experiment [9], 16% (inactive). Moreover, the nuclei count in experiment [2] is 142%. The z-score in experiment [3] (setting [10]) is 1.97; in experiment [3] (setting [11]), -0.949; in [3] (setting [12]), -1.32. Besides, the fluorescence slope in [5] is -0.352 (inactive). The NADPH fluorescence slope in [6] is -1.7e-05 (inactive). For the same compound, in experiment [7], the slope was 0.00524 (inactive). In addition, the outcome in experiment [8] was inactive.
In the case of `Nc1[nH]nc2nc(NCc3ccccc3)c3c(c12)CCN(Cc1ccccc1)C3`, the cell count in experiment [1] was 638. In addition, the inhibition in experiment [1] is -12.3% (inactive); in [2], 20% (inactive); in [4], 15.1% (inactive); in experiment [9], 6.13% (inactive). This compound displayed a nuclei count in experiment [2] of 190%. Besides, the z-score in experiment [3] (setting [10]) is 1.59; in experiment [3] (setting [11]), -1.42; in experiment [3] (setting [12]), -0.833. For the same compound, the fluorescence slope in experiment [5] was -0.502 (inactive). For the same compound, the NADPH fluorescence slope in [6] is -6.3e-05 (inactive). The slope in experiment [7] is 0.00406 (inactive). In addition, the compound was called inactive in experiment [8].
In the case of `CCOC(=O)CCc1c(C)c(C#N)c2nc3ccccc3n2c1-n1ccnc1`, in [1], the cell count is 559. The inhibition in experiment [1] is -4.6% (inactive); in experiment [2], -37.8% (inactive); in [4], 25.8% (inactive); in experiment [9], -3.19% (inactive). Besides, the nuclei count in experiment [2] amounted to 140%. Moreover, the z-score is 1.11 in experiment [3] (setting [10]), -0.305 in experiment [3] (setting [11]) and 0.783 in experiment [3] (setting [12]). Also, the fluorescence slope in experiment [5] was -0.172 (inactive). The NADPH fluorescence slope in [6] was -3.3e-07 (inactive). For the same compound, in experiment [7], the slope was 0.0062 (inactive). Also, the call in experiment [8] was inactive.
As for `CN1CCc2c(sc3ncn4nc(-c5ccccc5O)nc4c23)C1`, in experiment [1], the cell count is 519. Further, the inhibition is -12.5% (inactive) in experiment [1], -51.6% (inactive) in [2], 9.39% (inactive) in experiment [4] and 87% (active) in [9]. This compound gave a nuclei count in [2] of 125%. Also, the z-score in experiment [3] (setting [10]) is 0.947; in experiment [3] (setting [11]), -1.25; in [3] (setting [12]), 0.576. For the same compound, the fluorescence slope in experiment [5] is -0.472 (inactive). In addition, the NADPH fluorescence slope in [6] is -0.000226 (inactive). Also, the slope in experiment [7] was 0.00542 (inactive). Also, the call in experiment [8] was inactive.
As to `CCOC(=O)c1c(N)sc2c1CCC1C(=O)N(C3CCCCC3)C(=O)C21` (stereo not given), the cell count in experiment [1] was determined as 593. Further, the inhibition in experiment [1] was -15.5% (inactive); in experiment [2], -59.6% (inactive); in experiment [4] it was -11% (inactive); in experiment [9] it was -3.12% (inactive). The compound also showed a nuclei count in [2] of 170%. The z-score was -0.619 in experiment [3] (setting [10]), -0.159 in [3] (setting [11]) and 0.799 in [3] (setting [12]). For the same compound, the fluorescence slope in experiment [5] is -0.362 (inactive). Moreover, the NADPH fluorescence slope in [6] was -3.1e-06 (inactive). For the same compound, the slope in [7] is 0.0048 (inactive). Further, the outcome in experiment [8] was inactive.
With `COc1cccc(OC)c1-c1nn2c(-c3ccco3)nnc2s1`, the cell count in experiment [1] amounted to 630. The inhibition was -5.2% (inactive) in experiment [1], -86.6% (inactive) in experiment [2], 10.1% (inactive) in [4] and 5.78% (inactive) in experiment [9]. In experiment [2], the nuclei count was found to be 172%. The z-score in [3] (setting [10]) is 0.253; in experiment [3] (setting [11]), 0.886; in experiment [3] (setting [12]), -0.677. In addition, the fluorescence slope in experiment [5] was -0.431 (inactive). In addition, the NADPH fluorescence slope in experiment [6] is -0.000166 (inactive). The slope in experiment [7] was 0.00439 (inactive). Further, in [8], the result was inactive.
For `Cc1ccsc1C1NC(=O)c2c(sc3c2CCCC3)N1` (stereo not given), in experiment [1], the cell count is 584. For the same compound, the inhibition was -31.7% (inactive) in experiment [1], -31.6% (inactive) in [2], -18.6% (inactive) in experiment [4] and 22.5% (inactive) in [9]. This compound also came in with a nuclei count in [2] of 166%. The figures for the z-score in experiment [3] (setting [10]), in experiment [3] (setting [11]) and in experiment [3] (setting [12]) were -1.62, -0.46 and 1.02, respectively. Further, the fluorescence slope in experiment [5] is -0.411 (inactive). Besides, in [6], the NADPH fluorescence slope is -3.5e-05 (inactive). Also, the slope in experiment [7] is 0.00518 (inactive). Besides, the call in [8] was inactive.
With `CN(C)CCNc1nc(-c2ccco2)c2c(c1C#N)CC(C)(C)OC2`, the cell count in [1] was found to be 621. Besides, the inhibition in experiment [1] was -14.2% (inactive); in experiment [2] it was -15.8% (inactive); in experiment [4] it was 1.48% (inactive); in experiment [9], 17.6% (inactive). In experiment [2], the nuclei count came out at 164%. Also, the figures for the z-score in experiment [3] (setting [10]), in experiment [3] (setting [11]) and in experiment [3] (setting [12]) were -0.37, -0.517 and 0.864, respectively. In experiment [5], the fluorescence slope is -0.34 (inactive). For the same compound, the NADPH fluorescence slope in experiment [6] was -5.5e-05 (inactive). Besides, in [7], the slope is 0.00509 (inactive). The call in experiment [8] was inactive.
For `CCOc1ccc(C2/C(=C(/O)c3ccc(F)cc3)C(=O)C(=O)N2CCCN(C)C)cc1` (stereo not given), the cell count in experiment [1] came out at 564. Moreover, the inhibition in experiment [1] was -4.5% (inactive); in experiment [2] it was -17% (inactive); in experiment [4] it was -1.12% (inactive); in experiment [9], -0.349% (inactive). This compound yielded a nuclei count in experiment [2] of 186%. In addition, the figures for the z-score in [3] (setting [10]), in experiment [3] (setting [11]) and in experiment [3] (setting [12]) were -0.359, 0.0868 and -0.309, respectively. In addition, the fluorescence slope in experiment [5] is -0.388 (inactive). In experiment [6], the NADPH fluorescence slope is -3e-05 (inactive). For the same compound, the slope in [7] was 0.00504 (inactive). Also, the result in experiment [8] was inactive.
`CN(C)CCCOC(=O)C1c2ccccc2Oc2ccccc21`: the cell count in [1] amounted to 542. Further, the inhibition in [1] is 1.3% (inactive); in experiment [2] it was 31.3% (inactive); in experiment [4], -8.76% (inactive); in [9], 8% (inactive). In [2], this compound yielded a nuclei count of 169%. In addition, the z-score is -1.43 in [3] (setting [10]), -0.729 in [3] (setting [11]) and 0.0446 in experiment [3] (setting [12]). Also, the fluorescence slope in [5] was -0.329 (inactive). In addition, in [6], the NADPH fluorescence slope was -1.7e-05 (inactive). For the same compound, the slope in [7] is 0.00512 (inactive). In experiment [8], the result was inactive.

(Values after PubChem BioAssay.)
